The values below come from ChEMBL document CHEMBL1156916, “New fluorinated 1,2,4-benzothiadiazine 1,1-dioxides: discovery of an orally active cognitive enhancer acting through potentiation of the 2-amino-3-(3-hydroxy-5-methylisoxazol-4-yl)propionic acid receptors” (J Med Chem, 2010).

Calls of active or inactive are those of the source. No cut-off for these calls is given here. Some results are limits rather than exact numbers.

Data set [1] deals with Mus musculus. In words: Toxicity in mouse at 10 to 30 mg/kg, ip by Irwin's test. The note with it: in vivo. On the set-up: dose 10-30 mg/kg, route intraperitoneal. In kind it is organism-based.
A further data set has as its system Oocyte. In words: Induction of amplitude current in Xenopus laevis oocytes assessed as 2 fold increase in AMPA-induced current by voltage clamp method. In kind it is functional. In short, it runs like this: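 Xenopus oocytes injected with poly(A+) mRNA from cortex of 15-day-old male Wistar rats, expressed 3 days at 18 °C. Two-electrode voltage clamp at -60 mV; 10 μM (S)-AMPA applied 30 s every 5 min. Compound given at increasing concentrations 45 s before, during and after AMPA; peak current compared with the same oocyte's control. EC2X is the 2-fold increase; n ≥ 3, mean ± SEM.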

For data set [2], the system named is Mus musculus. Description: Toxicity in mouse at 30 mg/kg, ip. The note with it: in vivo.
In data set [3] the test system is Rattus norvegicus. In words: Increase in memory in po dosed Wistar rat by object recognition test. In kind it is functional, organism-based. The procedure, abridged: (§1)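 Male Wistar rats (220-330 g), three sessions: 2 min habituation, acquisition with two identical objects, then 3 min recognition with one object replaced by a novel one. Oral compound or vehicle given 1 h before each session. Discrimination index is novel minus familiar exploration time; n = 9-10 per dose; ANOVA plus Dunnett.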

A short description of data set [4]: Dissociation constant, pKa of the compound. In kind it is physicochemical.
Data set [5] concerns Hippocampus. Description: Increase in AMPA-mediated postsynaptic response recorded in rat hippocampus CA1 region assessed as increase in excitatory postsynaptic field potential area at 50 uM. In kind it is functional. In short, it runs like this: (§2)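 Rat hippocampal slices, Schaffer collateral stimulation with EPSfPs recorded in CA1; perfusion medium contains 1.2 mM Mg2+. Compound bath-applied for 10 min at successively increasing concentrations, with washout to recovery. Amplitude, area and half-width averaged over five pulses and normalized to five pre-drug responses (100%). Compared with vehicle by two-way ANOVA plus Dunnett.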

In data set [6] the test system is Mus musculus. In words: Toxicity in mouse assessed as hypothermia at 30 mg/kg, po after 1.5 hrs. The settings on record: in vivo.
In data set [7] the test system is Rattus norvegicus. Description: Increase in duration of long term potentiation in dentate gyrus of anesthetized Wistar rat hippocampus at 10 mg/kg, ip measured for 3 hrs. More on the design: dose 10 mg/kg. The class given is functional, organism-based. In short, it runs like this: (§3)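 Male Wistar rats (300-400 g) anaesthetized with chloral hydrate 400 mg/kg ip; body temperature held at 36.6-37 °C. Perforant path stimulated, dentate gyrus recorded. After a 60 min baseline, compound or vehicle given ip; tetanus 60 min later (four 400 Hz bursts). Recorded for 3 h; EPSfP amplitude normalized to baseline; two-way ANOVA plus Dunnett.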

The test system of data set [8] is Hippocampus. In words: Increase in AMPA-mediated postsynaptic response recorded in rat hippocampus CA1 region assessed as increase in excitatory postsynaptic field potential half width at 50 uM. The class given is functional. The procedure, abridged:
as §2

The test system of data set [9] is Hippocampus. In words: Increase in AMPA-mediated postsynaptic response recorded in rat hippocampus CA1 region assessed as increase in excitatory postsynaptic field potential area. In kind it is functional, tissue-based. The procedure, abridged: as §2
Data set [10] relates to Rattus norvegicus. Description: Increase in memory in Wistar rat at 0.03 to 1 mg/kg, po treated 60 mins before test session by object recognition test. In kind it is functional, organism-based. In short, it runs like this: as §1
In a further data set the test system is Liver microsomes. Description: Metabolic stability in rat liver microsomes assessed as metabolite degradation after 30 mins at 37 degC by HPLC. The class given is ADME, Microsome. The settings on record: 0.5 h. In short, it runs like this: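 Phenobarbital-induced rat liver microsomes at 1 mg/mL protein with 200 μM substrate (methanol <1%), 37 °C, NADPH-generating system in pH 7.4 phosphate buffer. Incubated 30 min; T0 samples quenched with organic solvent. Metabolites resolved by RP-HPLC with ESI-MS/MS and identified against synthetic standards.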
(Liver microsomes are vesicles of endoplasmic reticulum, rich in cytochrome P450 enzymes.)

The test system of data set [11] is Rattus norvegicus. Description: Increase in long term potentiation-evoked EPSfP amplitude in dentate gyrus of anesthetized Wistar rat hippocampus at 3 mg/kg, ip measured for 3 hrs. In kind it is functional, organism-based. On the set-up: dose 3 mg/kg. In short, it runs like this: as §3
The subject of data set [12] is Hippocampus. Description: Increase in AMPA-mediated postsynaptic response recorded in rat hippocampus CA1 region assessed as increase in excitatory postsynaptic field potential amplituted at 50 uM. The class given is functional. The procedure, abridged: as §2

Regarding `O=S1(=O)N=CNc2ccc(Cl)cc21`, the Activity entry in the data set on Mus musculus [1] is “Non-toxic”. For the molecule `NS(=O)(=O)c1cc2c(cc1Cl)NC(C1CC3C=CC1C3)NS2(=O)=O` (stereo unspecified) [CYCLOTHIAZIDE], the EC in the data set with Oocyte came out at 1.7 µM. Take `O=S1(=O)N=CN(CCF)c2ccc(Cl)cc21`: the Activity result with Mus musculus [1] is listed as “Non-toxic”.

For `O=S1(=O)NCN(CCF)c2ccc(Br)cc21`, the EC with Oocyte is 17 µM. Same read-out and setting: next, `CCN1CNS(=O)(=O)c2cc(C)ccc21`: 25 µM. On to `O=S1(=O)NCN(CC(F)(F)F)c2ccc(Cl)cc21`, for which the EC in the data set on Oocyte came out at 19 µM. Moreover, the Activity result with Mus musculus [2] was “Non-toxic”. The result with Rattus norvegicus [3] was inactive. Further, the pKa (commonly the pH at which an ionisable group is half protonated) in data set [4] stood at 9.01.

Regarding `Cc1ccc2c(c1)S(=O)(=O)NCN2CCF`, in the data set with Oocyte, the EC came out at 47.5 µM. On to `O=S1(=O)NCN(CCF)c2ccc(Cl)cc21`, for which the Activity with Hippocampus [5] was 66%; in the data set with Mus musculus [6], “Toxic”; with Hippocampus [8], 47%; in the data set on Hippocampus [9] it was “Dose-dependent effect”; in the data set on Mus musculus [2] it was “Non-toxic”; with Hippocampus [12], 23%. For the same molecule, the EC in the data set on Oocyte stood at 6.7 µM. Also, the outcome with Rattus norvegicus [7], in the data set with Rattus norvegicus [10], in the data set with Rattus norvegicus [11] and with Rattus norvegicus [3] was Active. For the same molecule, in the data set on Liver microsomes, the Stability entry is given as “Unstable”. Besides, in data set [4], the pKa came to 9.35. As for `CCN1CNS(=O)(=O)c2cc(OC)ccc21`, the EC in the data set on Oocyte worked out at 68 µM.

`O=[N+]([O-])c1ccc2c(c1)S(=O)(=O)NCN2CC(F)(F)F`: the EC with Oocyte came to 55 µM. On the same count and under the same terms, next, `O=S1(=O)NCN(CCF)c2ccc(F)cc21`: 3.6 µM. Still for that read-out and setting: next, `CCN1CNS(=O)(=O)c2cc(I)ccc21`: 95 µM. Regarding `O=[N+]([O-])c1ccc2c(c1)S(=O)(=O)NCN2CCF`, the EC in the data set with Oocyte amounted to 27 µM. In addition, in [4], the pKa turned out to be 8.45. For `O=S1(=O)N[C@H]2CCCN2c2ccccc21`, the EC in the data set on Oocyte was found to be 25 µM. Still for that read-out and setting: next, `O=S1(=O)NCN(CCO)c2ccc(Cl)cc21`: 54 µM. Same read-out and setting: next, `O=S1(=O)NCN(CCF)c2ccc(C(F)(F)F)cc21`: >300 µM.

Take `O=S1(=O)NCN(CC(F)F)c2ccc(Cl)cc21`: the EC with Oocyte stood at 13.5 µM.

On to `CCN1CNS(=O)(=O)c2cc(C(F)(F)F)ccc21`, for which the EC in the data set with Oocyte is >300 µM. Still for that read-out and setting: next, `O=S1(=O)NCN(CCF)c2ccc(I)cc21`: 120 µM; `CCN1CNS(=O)(=O)c2cc(Cl)cnc21`: 28.3 µM; `CCN1CNS(=O)(=O)c2cc(Br)ccc21`: 29 µM. The same measure, in the same setting: next, `COc1ccc2c(c1)S(=O)(=O)NCN2CCF`: 71 µM. With `CCN1CNS(=O)(=O)c2cc([N+](=O)[O-])ccc21`, the EC in the data set with Oocyte was 16 µM.

Take `CCN1CNS(=O)(=O)c2cc(Cl)ccc21`: in the data set on Liver microsomes, the Stability result is given as “Unstable”. This molecule also registered a pKa in data set [4] of 9.33.
